Laboratory results published in PubChem BioAssay.
Calls of active or inactive are those of the source.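 How the source made its calls, unless noted: active means visually confirmed hit in the image check and inhibition above 20%; inconclusive means visually confirmed hit but inhibition not above 20%; inactive means no visual hit in the image check.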

Columns and labels:
[1] = inhibitors of TNFa-induced NFkB p65 translocation, primary screen, imaging, HUVEC, MLSMR starter and 10KST1 sets (AID 438;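 active means inhibition above 20% together with a positive visual image hit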;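 further: compound added about 3h40 before a 20 min TNFalpha stimulation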;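 on inhibition: signal is the nuclear over cytoplasmic p65 intensity ratio per well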); settings: HUVEC TNFa-induced p65 nuclear translocation; cell count: measured here: nuclei count (cytotoxicity indicator), at 2.08 µM; inhibition: at 2 µM, stronger effect = higher value, 0% TNFa-plus-vehicle, 100% no-TNFa wells
[2] = inhibitors of E-selectin induction by TNFa, primary screen, imaging, HUVEC, immunofluorescence, MLSMR starter and 10KST1 sets (AID 487); settings: HUVEC TNFalpha-induced E-selectin immunofluorescence imaging, at 2 µM; inhibition: stronger effect = higher value; nuclei count: measured here: cell number, toxicity;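 on inhibition: signal is fraction of cell area covered by stained E-selectin grains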;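 on nuclei count: 100% = median nuclei count of all wells on the same plate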
[3] = DUSP6 inhibitors restoring Erk phosphorylation by chemical complementation, primary imaging in DUSP6-transfected HeLa (AID 609;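 active means compounds giving at least 50% inhibition in the cell-based MKP-3 phosphatase rescue imaging test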;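 on inhibition: phospho-Erk level distribution per well compared with pooled transfected vehicle control wells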); settings: HeLa MKP-3 transfected, phospho-Erk imaging KS statistic, at 10 µM, cells stimulated with TPA for 15 min
[4] = target: Dual specificity protein phosphatase 6 (Homo sapiens) (UniProt Q16828); test: as above; settings: HeLa MKP-3 transfected, phospho-Erk imaging KS statistic; at 10 µM; stronger effect = higher value; cells stimulated with TPA for 15 min
[5] = target: Voltage-gated potassium channel subunit beta-2 (Rattus norvegicus) (UniProt P62483); test: KvBeta enzyme negative modulators, primary screen, biochemical, NADPH fluorescence (AID 622;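 active means fluorescence slope higher than the sample average by over 3 SD, cut at about -0.22 in these data, passing the limit was not always enough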;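 further: slope of raw intensity against log time taken from 70 to 1610 s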); settings: recombinant KvBeta, 4-cyanobenzaldehyde reduction, at 10 µM, stronger effect = higher value
[6] = target: Voltage-gated potassium channel subunit beta-2 (Rattus norvegicus) (UniProt P62483); test: KvBeta positive modulators, primary screen, biochemical, NADPH fluorescence (AID 623;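 active means NADPH fluorescence slope more negative than the mean of all samples by about 3 SD, 99.7% confidence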;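 further: fluorescence intensity change per second fitted from 20 to 320 s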); settings: Recombinant KvBeta, NADPH fluorescence decrease slope, 10 min; at 10 µM; stronger effect = lower value
[7] = target: Muscarinic acetylcholine receptor M4 (Homo sapiens) (UniProt P08173); test: compounds altering M4/GIRK thallium flux, either direction, primary screen, M4 allosteric agonist project, cell-based, HEK293 M4/GIRK, BTC-AM (AID 625;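 active means fluorescence slope after compound addition differing from the mean of all tested samples at 99.7% confidence, mostly higher but some lower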;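 further: thallium influx through GIRK channels coupled to M4 in HEK293 cells with BTC-AM dye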); settings: at 10 µM, actives lie on both sides
Method in brief: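 assay system = HEK293 cells with M4 receptor and GIRK channels | medium = pH 7.3 thallium assay buffer | doses = 10 µM final, single point | timing = cells overnight at 37 °C, BTC-AM loading 1 h, reads 2 min total | signal = BTC-AM fluorescence, 1 Hz kinetic reads | read-out = post-addition slope, 15–24 s, of baseline-normalized fluorescence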

[8] = inhibitors of larval lipid processing in zebrafish, primary screen, whole organism, PED6 fluorescence, gall bladder and intestine (AID 686;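 active means a full or partial loss of lipid-probe fluorescence in the fish gall bladder, intestine or both, judged by eye; inactive means no fluorescence loss, or compound toxic to the fish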;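 further: larvae 5 to 7 days old with five fish per well; signal comes from phospholipase A2 cleavage of quenched PED6 carried via bile; overnight exposure to compound and PED6 before scoring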); settings: Zebrafish larvae PED6 lipid processing, fluorescence scoring; screened at 20 µM (by protocol)
Method in brief: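 Also added: quenched phospholipase substrate PED6, 100 nM final, ingested by larvae; System: zebrafish larvae, 5-7 d; Quantity: 5 larvae per well; Compound: 20 µM single dose; Schedule: overnight compound and PED6 incubation; Read-out: visual per-well fluorescence inhibition score; Measured by: By-eye fluorescence microscopy; Medium: E3.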

[9] = inhibitors of Chlamydomonas gravitaxis, primary screen, whole organism, Chlamydomonas reinhardtii, WT vs cilia-less mutant, absorbance, 96-well (AID 463189;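 active means inhibition at or above 50% relative to wild type and mutant plate controls; inactive means inhibition below 50%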;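 further: 0% = wild type cc124 cells in DMSO and 100% = ciliumless bld1 mutant cells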); settings: OD600 absorbance, 2 days, at 10 µM, stronger effect = higher value
[10] = measured here: cell density z-score
[11] = measured here: nuclear c-Myc green intensity z-score
[12] = measured here: nuclear pErk red intensity z-score, stronger effect = higher value

Chain of Muscarinic acetylcholine receptor M4 (Homo sapiens) (P08173 whole entry, looked up): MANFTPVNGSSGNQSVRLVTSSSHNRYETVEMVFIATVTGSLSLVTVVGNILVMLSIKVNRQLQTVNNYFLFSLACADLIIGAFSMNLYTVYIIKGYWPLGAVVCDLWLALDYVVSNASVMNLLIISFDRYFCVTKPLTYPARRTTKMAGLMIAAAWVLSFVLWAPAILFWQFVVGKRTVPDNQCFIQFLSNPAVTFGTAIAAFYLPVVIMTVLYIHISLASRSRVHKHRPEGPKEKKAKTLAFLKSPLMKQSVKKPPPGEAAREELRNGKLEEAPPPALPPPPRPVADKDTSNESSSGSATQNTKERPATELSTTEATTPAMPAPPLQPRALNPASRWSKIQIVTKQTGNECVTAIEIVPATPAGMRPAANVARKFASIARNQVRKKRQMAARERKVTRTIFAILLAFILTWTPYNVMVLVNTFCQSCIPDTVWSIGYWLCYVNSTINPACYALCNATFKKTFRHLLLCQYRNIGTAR
Chain of Voltage-gated potassium channel subunit beta-2 (Rattus norvegicus) (P62483 whole entry, looked up): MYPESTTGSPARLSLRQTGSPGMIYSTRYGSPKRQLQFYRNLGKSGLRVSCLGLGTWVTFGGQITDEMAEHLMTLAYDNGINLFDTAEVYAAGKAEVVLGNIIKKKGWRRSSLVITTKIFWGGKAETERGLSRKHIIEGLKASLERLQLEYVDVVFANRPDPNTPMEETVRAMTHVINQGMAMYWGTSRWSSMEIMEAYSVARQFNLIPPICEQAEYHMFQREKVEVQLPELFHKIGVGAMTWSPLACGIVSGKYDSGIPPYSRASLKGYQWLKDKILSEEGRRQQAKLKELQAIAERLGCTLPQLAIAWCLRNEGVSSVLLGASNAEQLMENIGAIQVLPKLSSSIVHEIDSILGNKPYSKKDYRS
Chain of Dual specificity protein phosphatase 6 (Homo sapiens) (Q16828 whole entry, looked up): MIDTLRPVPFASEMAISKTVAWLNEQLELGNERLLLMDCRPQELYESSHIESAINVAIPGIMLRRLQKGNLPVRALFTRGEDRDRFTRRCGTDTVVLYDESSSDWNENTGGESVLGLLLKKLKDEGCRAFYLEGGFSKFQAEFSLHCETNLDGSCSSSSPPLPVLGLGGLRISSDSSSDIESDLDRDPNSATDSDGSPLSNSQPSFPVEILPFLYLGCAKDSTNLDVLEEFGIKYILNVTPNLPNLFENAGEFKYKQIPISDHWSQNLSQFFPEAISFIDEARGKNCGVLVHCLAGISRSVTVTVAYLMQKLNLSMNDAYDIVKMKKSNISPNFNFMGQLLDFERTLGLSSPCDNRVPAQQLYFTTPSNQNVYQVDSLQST

| SMILES | cell count [1] | inhibition [1] | inhibition [2] | nuclei count [2] [%] | z-score [3, 10] | z-score [3, 11] | z-score [3, 12] | inhibition [4] | fluorescence slope [5] | NADPH fluorescence slope [6] | fluorescence slope [7] | outcome [8] | inhibition [9] |
| --- | --- | --- | --- | --- | --- | --- | --- | --- | --- | --- | --- | --- | --- |
| Cc1cccc(-c2nnc3n2N=C(c2ccc(Br)cc2)CS3)c1 | 769 | -2.9% (inactive) | -27.2% (inactive) | 176 | -0.385 | 0.639 | 0.0185 | -2.91% (inactive) | -0.433 (inactive) | -5.4e-05 (inactive) | 0.006 (inactive) | inactive | -0.766% (inactive) |
| CCNC(=O)c1cc2c(=O)n3cccc(C)c3nc2n(CCc2ccccc2)c1=N | 643 | 8.2% (inactive) | -7.9% (inactive) | 106 | -0.692 | 0.0237 | -0.676 | 14.7% (inactive) | -0.0428 (inactive) | -1.8e-05 (inactive) | 0.00034 (inactive) | active; no signal in intestine only | 70.9% (active) |
| COc1ccc(C2NC(=O)NC(O)(C(F)(F)F)C2C(=O)c2ccc(F)cc2)cc1 (stereo not drawn) | 632 | 6.6% (inactive) | -68.3% (inactive) | 159 | -1.22 | 1.16 | 0.887 | -0.674% (inactive) | -0.479 (inactive) | -5.2e-05 (inactive) | 0.00666 (inactive) | inactive | -6.15% (inactive) |
| COc1cccc(C2/C(=C(\O)c3ccc4c(c3)OCCO4)C(=O)C(=O)N2CCCN(C)C)c1OC (stereo not drawn) | 396 | 1.1% (inactive) | -21.2% (inactive) | 174 | 0.231 | -0.342 | 2 | -6.86% (inactive) | -0.452 (inactive) | -9.9e-05 (inactive) | 0.00452 (inactive) | inactive | 18.1% (inactive) |
| CC(=O)CCn1c(=O)n(CCC(C)=O)c(=O)n(CCC(C)=O)c1=O | 352 | -1.6% (inactive) | -7% (inactive) | 97.7 | -1.19 | 2.07 | -0.0971 | 5.42% (inactive) | -0.512 (inactive) | -4.3e-05 (inactive) | 0.00631 (inactive) | inactive | -14.3% (inactive) |
| COc1ccc(C2CC(c3ccccc3)Nc3nc(N)nn32)cc1 (stereo not drawn) | 377 | 4.8% (inactive) | -29.3% (inactive) | 110 | -1.01 | -0.362 | -0.446 | 1.48% (inactive) | -0.495 (inactive) | -1.6e-05 (inactive) | 0.00558 (inactive) | inactive | -15% (inactive) |
| CSc1nc2sc3c(c2c2nnnn12)CCCC3 | 506 | -14.9% (inactive) | -77.3% (inactive) | 118 | 0.676 | -0.0981 | -1.25 | -5.81% (inactive) | -0.455 (inactive) | -7.9e-06 (inactive) | 0.00421 (inactive) | inactive | 31% (inactive) |
| CCCCN(CCCC)C(=O)CSc1nnc2n(C)c(=O)c3c4c(sc3n12)CCCC4 | 496 | -18.2% (inactive) | -94.2% (inactive) | 142 | 2.28 | -1.51 | -0.0585 | 7.93% (inactive) | -0.463 (inactive) | -4.6e-05 (inactive) | 0.00616 (inactive) | inactive | 84% (active) |
| O=C(c1ccc(=O)oc1)N1CCN(C(c2ccccc2)c2ccccc2)CC1 | 630 | -3.2% (inactive) | -22.1% (inactive) | 168 | -0.99 | 0.461 | 1.67 | -3.95% (inactive) | -0.474 (inactive) | -7.6e-05 (inactive) | 0.00524 (inactive) | inactive | 4.32% (inactive) |
| CCCCN1C(=O)C(O)=C(C(C)=O)C1c1ccc(OC)cc1OC (stereo not drawn) | 479 | -4.2% (inactive) | -323% (inactive) | 189 | 0.403 | -0.372 | 1.98 | -7.28% (inactive) | -0.464 (inactive) | -4.3e-05 (inactive) | 0.00466 (inactive) | inactive | -3.96% (inactive) |
| CN1C(=O)NC(c2ccccc2)C2=C1CN(Cc1ccccc1)C2=O (stereo not drawn) | 400 | -7.1% (inactive) | -56.6% (inactive) | 139 | 0.502 | -1.59 | 1.04 | -2.59% (inactive) | -0.501 (inactive) | -0.000103 (inactive) | 0.00419 (inactive) | inactive | 23.3% (inactive) |
| O=C(O)c1cc2sccc2s1 | 643 | 0% (inactive) | 23.1% (inactive) | 160 | 0.481 | -0.0742 | -0.912 | -6.48% (inactive) | -0.465 (inactive) | -2.7e-05 (inactive) | 0.005 (inactive) | inactive | -3.38% (inactive) |
| COC(=O)c1ccc(C2/C(=C(/O)c3ccc(OC)cc3)C(=O)C(=O)N2Cc2ccco2)cc1 (stereo not drawn) | 603 | -5.8% (inactive) | -47.8% (inactive) | 96.4 | -1.62 | 0.429 | -2.41 | -4.59% (inactive) | -0.4 (inactive) | 4.5e-06 (inactive) | 0.0058 (inactive) | inactive | -8.72% (inactive) |
| COc1ccccc1C(=O)Nc1cc(Cl)ccc1O | 582 | -2.4% (inactive) | -76% (inactive) | 123 | -1.1 | 0.45 | 1.34 | 9.42% (inactive) | -0.431 (inactive) | -0.000129 (inactive) | 0.00516 (inactive) | inactive | 21.5% (inactive) |
| CCOC(=O)C1=C(N)N2C(=O)CSC2=C(C(=O)OC)C1 | 523 | 1.5% (inactive) | -111% (inactive) | 138 | 0.366 | 1.6 | -1.91 | 5.42% (inactive) | -0.476 (inactive) | -0.000109 (inactive) | 0.00418 (inactive) | inactive | -0.259% (inactive) |
| Cn1c(=O)c2c(nc(Oc3ccc4c(c3)OCO4)n2Cc2ccc(Br)cc2)n(C)c1=O | 619 | 8.1% (inactive) | -44% (inactive) | 123 | 0.319 | -0.507 | 0.317 | 7.93% (inactive) | -0.562 (inactive) | -3.8e-05 (inactive) | 0.00702 (inactive) | inactive | 29.5% (inactive) |
| Cc1[nH]nc(-c2ccc(O)cc2O)c1Oc1ccccc1 | 565 | -2.3% (inactive) | -110% (inactive) | 175 | 1.43 | -0.0429 | -0.868 | 15.9% (inactive) | -0.433 (inactive) | -7e-05 (inactive) | 0.00505 (inactive) | inactive | 9.24% (inactive) |
| CC1(C(=O)CSc2nc3ccccc3[nH]2)CCC(=O)O1 (stereo not drawn) | 631 | -2% (inactive) | -8.2% (inactive) | 115 | -2.03 | -0.005 | -0.394 | -13.3% (inactive) | -0.508 (inactive) | -1.8e-05 (inactive) | 0.0059 (inactive) | inactive | 0.18% (inactive) |
| Cc1cc(C)c(S(=O)(=O)O)c(C)n1 | 533 | -13.8% (inactive) | 6.7% (inactive) | 203 | -0.302 | 0.575 | 0.985 | -5.95% (inactive) | -0.393 (inactive) | -4.7e-05 (inactive) | 0.00523 (inactive) | inactive | -7.08% (inactive) |
| COC(=O)c1ccc(CSc2nc(N3CCOCC3)c3c(c2C#N)CC(C)(C)OC3)o1 | 563 | -4.2% (inactive) | -97.4% (inactive) | 151 | 0.813 | -0.6 | 1.8 | 1.63% (inactive) | -0.461 (inactive) | -0.000112 (inactive) | 0.00467 (inactive) | inactive | 6.95% (inactive) |
| CCCCSc1nc(O)c(C2OC(=O)c3c2ccc(OC)c3OC)c(=O)n1C (stereo not drawn) | 559 | 1.9% (inactive) | 57.7% (active) | 95.8 | -2.21 | -0.0853 | 0.751 | 9.91% (inactive) | -0.372 (inactive) | -2.3e-05 (inactive) | 0.00535 (inactive) | inactive | 32.4% (inactive) |
